# Measured values from ChEMBL document CHEMBL4665738, “Identification of 4-anilino-6-aminoquinazoline derivatives as potential MERS-CoV inhibitors” (Bioorg Med Chem Lett, 2020).
# How the values were obtained:
# [1] = tested on: Middle East respiratory syndrome-related coronavirus; assay: Antiviral activity against Middle East respiratory syndrome coronavirus MERS-CoV/KOR/KNIH/002_05_2015 infected in African green monkey Vero cells assessed as reduction in virus induced cytopathic effect after 24 hrs by immunofluorescence assay; type: functional, organism-based; settings: MERS-CoV/KOR/KNIH/002_05_2015, Vero
# Vero = assay: Cytotoxicity against African green monkey Vero cells infected with Middle East respiratory syndrome coronavirus MERS-CoV/KOR/KNIH/002_05_2015 assessed as reduction in cell viability; type: cell-based; settings: chlorocebus sabaeus
# [2] = molecular target: Voltage-gated inwardly rectifying potassium channel KCNH2 (Homo sapiens, UniProt Q12809); assay: Modulation of human ERG
# Sequence of Voltage-gated inwardly rectifying potassium channel KCNH2 (Q12809 whole entry): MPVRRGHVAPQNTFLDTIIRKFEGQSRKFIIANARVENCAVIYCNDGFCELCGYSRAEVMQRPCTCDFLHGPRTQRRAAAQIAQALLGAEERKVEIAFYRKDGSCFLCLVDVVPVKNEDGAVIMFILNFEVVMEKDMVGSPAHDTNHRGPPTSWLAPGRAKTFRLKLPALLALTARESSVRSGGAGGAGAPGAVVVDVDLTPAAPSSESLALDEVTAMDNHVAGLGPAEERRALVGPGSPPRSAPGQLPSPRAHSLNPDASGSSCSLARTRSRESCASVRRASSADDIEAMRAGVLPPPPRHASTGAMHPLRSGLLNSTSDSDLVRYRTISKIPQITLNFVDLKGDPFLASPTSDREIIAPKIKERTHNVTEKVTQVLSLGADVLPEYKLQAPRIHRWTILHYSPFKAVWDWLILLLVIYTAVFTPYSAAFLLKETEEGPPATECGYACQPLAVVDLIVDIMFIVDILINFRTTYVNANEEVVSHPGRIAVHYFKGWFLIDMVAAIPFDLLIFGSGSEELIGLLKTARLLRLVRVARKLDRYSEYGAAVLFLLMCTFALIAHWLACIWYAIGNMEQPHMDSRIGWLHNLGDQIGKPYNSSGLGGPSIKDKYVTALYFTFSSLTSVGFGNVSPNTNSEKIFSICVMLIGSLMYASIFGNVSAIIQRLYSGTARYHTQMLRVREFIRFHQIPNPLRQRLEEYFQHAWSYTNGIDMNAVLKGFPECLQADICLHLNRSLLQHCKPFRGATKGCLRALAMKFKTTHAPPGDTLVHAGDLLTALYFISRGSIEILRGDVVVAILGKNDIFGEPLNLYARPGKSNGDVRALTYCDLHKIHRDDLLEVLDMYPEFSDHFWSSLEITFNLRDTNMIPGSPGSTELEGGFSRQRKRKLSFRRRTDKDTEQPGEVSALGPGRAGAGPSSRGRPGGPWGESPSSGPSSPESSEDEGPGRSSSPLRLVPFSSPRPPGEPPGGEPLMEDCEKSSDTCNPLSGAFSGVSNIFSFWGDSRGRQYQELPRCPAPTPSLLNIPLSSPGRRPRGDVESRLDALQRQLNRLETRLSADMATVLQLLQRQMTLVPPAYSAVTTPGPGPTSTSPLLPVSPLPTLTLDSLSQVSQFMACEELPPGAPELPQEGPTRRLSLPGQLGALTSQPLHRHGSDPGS
# [3] = Metabolic stability in mouse microsomes assessed as parent compound remaining incubated for 30 mins; type: ADME, Microsome; settings: read-out: Stabilty
# Procedure, shortened: (§1)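 Mouse or human liver microsomes were incubated with the compound for 30 min. The read-out is the percentage of original compound remaining.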
# [4] = Metabolic stability in human microsomes assessed as parent compound remaining incubated for 30 mins; type: ADME, Microsome; settings: read-out: Stabilty; procedure, shortened: as §1
# [5] = Cytotoxicity against African green monkey Vero cells; type: cell-based; settings: chlorocebus sabaeus
# Procedure, shortened: (§2)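 Cytotoxicity values are given in µM, each against a named cell line: Vero (African green monkey kidney), HFL-1 (human embryonic lung), L929 (NCTC clone 929 mouse fibroblast), NIH 3T3 (mouse embryonic fibroblast) and CHO-K1 (Chinese hamster ovary).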
# [6] = Cytotoxicity against human HFL-1 cells; type: cell-based, HFL1; procedure, shortened: as §2
# [7] = Cytotoxicity against mouse L929 cells; type: cell-based; procedure, shortened: as §2
# [8] = Cytotoxicity against mouse NIH/3T3 cells; type: cell-based, NIH3T3; procedure, shortened: as §2
# [9] = Cytotoxicity against CHO-K1 cells; type: cell-based, Cricetulus griseus; settings: chinese hamster; procedure, shortened: as §2
# [10] = Half life in rat at 2 mg/kg, iv; type: ADME, organism-based; settings: in vivo
# Procedure, shortened: (§3)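 Rats were dosed intravenously at 2 mg/kg or orally at 5 mg/kg. Each parameter is the mean of experiments in three rats.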
# [11] = AUC in rat at 2 mg/kg, iv; type: ADME, organism-based; set-up: dose 2 mg/kg; settings: in vivo
# Procedure, shortened: (§4)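 Rat pharmacokinetic study with separate intravenous (2 mg/kg) and oral (5 mg/kg) dosing arms; reported parameters are means from three rats per experiment.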
# [12] = Clearance in rat at 2 mg/kg, iv; type: ADME, organism-based; settings: in vivo; procedure, shortened: as §3
# [13] = Volume of distribution at steady state in rat at 2 mg/kg, iv; type: ADME, organism-based; settings: in vivo, read-out: Vdss; procedure, shortened: as §3
# [14] = Cmax in rat at 5 mg/kg, po; type: ADME, organism-based; set-up: route oral, dose 5 mg/kg; settings: in vivo; procedure, shortened: as §3
# [15] = Half life in rat at 5 mg/kg, po; type: ADME, organism-based; settings: in vivo; procedure, shortened: as §3
# [16] = AUC in rat at 5 mg/kg, po; type: ADME, organism-based; set-up: dose 5 mg/kg; settings: in vivo; procedure, shortened: as §4
# [17] = Oral bioavailability in rat at 5 mg/kg; type: ADME, organism-based; settings: in vivo; procedure, shortened: as §3
# in vivo = settings: rat, po, 5 mg/kg
SMILES,IC50 [1] [µM],CC50 (Vero) [µM],other results
CC(=O)Nc1ccc2ncnc(Nc3ccc(F)c(Cl)c3)c2c1,> 25,,
COc1cccc(CNc2ccc3ncnc(Nc4ccc(F)c(Cl)c4)c3c2)c1,5.6,> 25,
COc1cccc(CNc2ccc3ncnc(Nc4ccc(C#N)cc4)c3c2)c1,> 25,> 25,
Fc1ccc(Nc2ncnc3ccc(NC4CCCCC4)cc23)cc1Cl,15,> 25,
COc1cccc(CNc2ccc3ncnc(Nc4ccc(F)cc4)c3c2)c1,22.7,> 25,
Fc1ccc(CNc2ccc3ncnc(Nc4ccc(F)c(Cl)c4)c3c2)cc1,4.6,14.4,
N#Cc1cccc(/C=C/C(=O)Nc2ccc3ncnc(Nc4ccc(F)c(Cl)c4)c3c2)c1,> 25,,
COc1cccc(CNc2ccc3ncnc(Nc4cccc(C(C)=O)c4)c3c2)c1,> 25,,
O=[N+]([O-])c1cccc(CNc2ccc3ncnc(Nc4ccc(F)c(Cl)c4)c3c2)c1,6.1,> 25,
Fc1ccc(CNc2ccc3ncnc(Nc4ccc(F)c(Cl)c4)c3c2)cc1F,4.6,23,
O=[N+]([O-])c1cccc(CNc2ccc3ncnc(Nc4ccc(C(F)(F)F)cc4)c3c2)c1,3.7,> 25,
COc1cc2ncnc(Nc3ccc(F)c(Cl)c3)c2cc1NCc1cccc(C#N)c1,5.8,13.2,
N#Cc1cccc(CNc2ccc3ncnc(Nc4ccc(C(F)(F)F)cc4)c3c2)c1,3.6,> 25,
Oc1ccccc1CNc1ccc2ncnc(Nc3ccc(F)c(Cl)c3)c2c1,3.6,,
Fc1ccc(Nc2ncnc3ccc(NCc4cccc(C(F)(F)F)c4)cc23)cc1Cl,2.3,9.2,
COc1ccccc1CNc1ccc2ncnc(Nc3ccc(F)c(Cl)c3)c2c1,3.8,> 25,

SMILES,IC50 [1] [µM],CC50 (Vero) [µM],other results
N#Cc1cccc(C(=O)Nc2ccc3ncnc(Nc4ccc(F)c(Cl)c4)c3c2)c1,> 25,,
O=[N+]([O-])c1ccc(CNc2ccc3ncnc(Nc4ccc(F)c(Cl)c4)c3c2)cc1,2.7,> 25,
O=[N+]([O-])c1ccccc1CNc1ccc2ncnc(Nc3ccc(F)c(Cl)c3)c2c1,3.3,> 25,
N#Cc1cccc(CNc2cc3c(Nc4ccc(F)c(Cl)c4)ncnc3cc2O)c1,> 25,> 25,
N#Cc1ccc(CNc2ccc3ncnc(Nc4ccc(C(F)(F)F)cc4)c3c2)cc1,4.1,> 25,
O=[N+]([O-])c1ccc(CNc2ccc3ncnc(Nc4ccc(C(F)(F)F)cc4)c3c2)cc1,3.3,> 25,
COc1cccc(CNc2ccc3ncnc(Nc4cccc(Cl)c4)c3c2)c1,> 25,23,
N#Cc1cccc(CNc2ccc3ncnc(Nc4ccc(F)c(Cl)c4)c3c2)c1,0.157,,Activity [2]: > 50 µM; remaining at 0.5 h [3]: 60.7%; remaining at 0.5 h [4]: 56.4%; CC50 [5]: > 100 µM; CC50 [6]: > 100 µM; CC50 [7]: > 100 µM; CC50 [8]: > 100 µM; CC50 [9]: > 100 µM; half-life [10]: 5.9 h; AUC [11]: 1110 ng·h/mL; clearance [12]: 28.8 mL/min/kg; Vd [13]: 6.3 L/kg; Cmax [14]: 0.2 µg/h; half-life [15]: 5.5 h; AUC [16]: 570 ng·h/mL; bioavailability [17]: 21%; Tmax (in vivo): 2 h
N#Cc1ccccc1CNc1ccc2ncnc(Nc3ccc(C(F)(F)F)cc3)c2c1,> 25,> 25,
NC(=O)c1cccc(CNc2ccc3ncnc(Nc4ccc(F)c(Cl)c4)c3c2)c1,> 25,,
COc1cccc(CNc2ccc3ncnc(Nc4ccc(C(F)(F)F)cc4)c3c2)c1,1.8,> 25,
N#Cc1ccc(CNc2ccc3ncnc(Nc4ccc(F)c(Cl)c4)c3c2)cc1,4.8,> 25,
COc1cccc(CNc2ccc3ncnc(Nc4ccc(Br)cc4)c3c2)c1,7.4,> 25,
N#Cc1ccccc1CNc1ccc2ncnc(Nc3ccc(F)c(Cl)c3)c2c1,> 25,> 25,
CCCCN(CCCC)c1ccc2ncnc(Nc3ccc(F)c(Cl)c3)c2c1,> 25,,
